Data on one compound can be found in ChEMBL document CHEMBL1914304 (J Med Chem, 2011).

For orientation: inhibition means the share of the control response that was lost under treatment. The term IC50 denotes the concentration needed to halve the response being measured. A lower IC50 goes with greater potency.

The target of series [1] is Voltage-dependent T-type calcium channel subunit alpha-1H (Homo sapiens) (UniProt O95180). Put plainly: Inhibition of Cav3.2 at 10 uM after 5 mins by patch clamp assay. An outline of the steps: (§1)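 Fixed-concentration screen across a panel of 12 cloned cardiac ion channels. The compound was tested at 10 µM for 5 min exposure at room temperature by automated parallel patch clamp, in two cells (n ≥ 2) per channel. Values are mean percent inhibition of channel current.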
Chain of Voltage-dependent T-type calcium channel subunit alpha-1H (Homo sapiens) (O95180 whole entry): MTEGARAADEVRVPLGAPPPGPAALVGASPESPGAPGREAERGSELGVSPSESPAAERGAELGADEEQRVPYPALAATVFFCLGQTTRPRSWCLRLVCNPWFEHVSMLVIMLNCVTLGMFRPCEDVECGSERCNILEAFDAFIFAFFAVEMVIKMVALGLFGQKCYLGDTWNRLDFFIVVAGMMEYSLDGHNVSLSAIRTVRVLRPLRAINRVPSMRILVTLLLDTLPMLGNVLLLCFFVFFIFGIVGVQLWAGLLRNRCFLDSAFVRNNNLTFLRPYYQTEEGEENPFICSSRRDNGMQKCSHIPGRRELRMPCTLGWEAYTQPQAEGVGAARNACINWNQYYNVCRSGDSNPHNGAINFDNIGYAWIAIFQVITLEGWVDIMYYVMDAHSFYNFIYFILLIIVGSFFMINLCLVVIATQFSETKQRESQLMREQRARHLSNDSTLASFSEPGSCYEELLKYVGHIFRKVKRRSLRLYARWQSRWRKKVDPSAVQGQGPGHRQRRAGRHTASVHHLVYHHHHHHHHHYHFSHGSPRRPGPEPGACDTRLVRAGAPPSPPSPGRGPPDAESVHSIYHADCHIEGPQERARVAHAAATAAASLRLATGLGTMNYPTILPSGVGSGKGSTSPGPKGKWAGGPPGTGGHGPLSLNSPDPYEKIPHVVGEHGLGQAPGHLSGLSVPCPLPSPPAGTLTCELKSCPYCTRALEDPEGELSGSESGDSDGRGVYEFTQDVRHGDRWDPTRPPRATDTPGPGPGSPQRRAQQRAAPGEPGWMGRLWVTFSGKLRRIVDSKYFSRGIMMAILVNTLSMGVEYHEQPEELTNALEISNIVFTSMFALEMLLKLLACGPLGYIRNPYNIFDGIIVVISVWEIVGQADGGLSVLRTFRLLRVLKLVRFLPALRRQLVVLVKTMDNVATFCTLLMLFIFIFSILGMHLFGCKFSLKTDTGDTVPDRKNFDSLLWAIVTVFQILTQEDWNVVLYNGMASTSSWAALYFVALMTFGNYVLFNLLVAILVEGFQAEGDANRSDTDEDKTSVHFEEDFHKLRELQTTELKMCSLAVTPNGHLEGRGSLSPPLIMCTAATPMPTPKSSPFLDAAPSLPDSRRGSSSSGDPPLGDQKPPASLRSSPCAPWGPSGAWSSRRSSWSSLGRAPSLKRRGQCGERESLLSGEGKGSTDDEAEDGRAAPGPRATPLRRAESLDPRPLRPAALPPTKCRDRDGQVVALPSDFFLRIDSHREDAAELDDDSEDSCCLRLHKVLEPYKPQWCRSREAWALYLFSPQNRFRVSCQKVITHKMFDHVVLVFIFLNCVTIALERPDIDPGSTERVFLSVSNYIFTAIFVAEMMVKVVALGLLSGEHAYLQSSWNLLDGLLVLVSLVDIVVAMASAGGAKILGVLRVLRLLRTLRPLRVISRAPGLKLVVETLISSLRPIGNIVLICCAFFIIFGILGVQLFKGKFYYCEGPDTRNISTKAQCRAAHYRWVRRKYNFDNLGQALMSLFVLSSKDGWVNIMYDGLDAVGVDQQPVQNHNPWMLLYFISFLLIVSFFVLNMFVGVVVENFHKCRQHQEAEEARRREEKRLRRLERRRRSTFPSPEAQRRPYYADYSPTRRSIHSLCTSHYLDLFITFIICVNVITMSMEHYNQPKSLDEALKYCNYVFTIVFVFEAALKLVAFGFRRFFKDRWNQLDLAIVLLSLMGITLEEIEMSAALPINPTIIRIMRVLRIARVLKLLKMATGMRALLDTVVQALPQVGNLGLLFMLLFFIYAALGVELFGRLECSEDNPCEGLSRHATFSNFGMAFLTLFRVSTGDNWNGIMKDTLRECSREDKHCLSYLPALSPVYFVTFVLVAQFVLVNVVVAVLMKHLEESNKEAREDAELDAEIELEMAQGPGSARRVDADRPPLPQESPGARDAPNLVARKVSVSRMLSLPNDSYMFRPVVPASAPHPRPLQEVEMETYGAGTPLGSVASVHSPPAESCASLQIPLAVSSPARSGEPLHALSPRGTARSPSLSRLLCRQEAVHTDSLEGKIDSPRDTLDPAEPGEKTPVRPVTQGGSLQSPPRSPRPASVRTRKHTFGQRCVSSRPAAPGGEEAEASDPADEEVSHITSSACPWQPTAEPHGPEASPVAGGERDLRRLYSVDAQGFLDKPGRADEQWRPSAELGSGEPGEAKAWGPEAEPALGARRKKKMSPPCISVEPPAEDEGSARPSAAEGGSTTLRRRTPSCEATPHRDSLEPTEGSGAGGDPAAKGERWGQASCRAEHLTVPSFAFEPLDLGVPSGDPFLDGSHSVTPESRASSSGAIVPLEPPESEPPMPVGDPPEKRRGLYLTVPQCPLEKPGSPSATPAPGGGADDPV
In general terms: In patch-clamp work, channel activity is measured electrically.

Series [2] deals with T1, Potassium/sodium hyperpolarization-activated cyclic nucleotide-gated channel 4 (Homo sapiens) (UniProt Q9Y3Q4).
T1 sequence (whole entry): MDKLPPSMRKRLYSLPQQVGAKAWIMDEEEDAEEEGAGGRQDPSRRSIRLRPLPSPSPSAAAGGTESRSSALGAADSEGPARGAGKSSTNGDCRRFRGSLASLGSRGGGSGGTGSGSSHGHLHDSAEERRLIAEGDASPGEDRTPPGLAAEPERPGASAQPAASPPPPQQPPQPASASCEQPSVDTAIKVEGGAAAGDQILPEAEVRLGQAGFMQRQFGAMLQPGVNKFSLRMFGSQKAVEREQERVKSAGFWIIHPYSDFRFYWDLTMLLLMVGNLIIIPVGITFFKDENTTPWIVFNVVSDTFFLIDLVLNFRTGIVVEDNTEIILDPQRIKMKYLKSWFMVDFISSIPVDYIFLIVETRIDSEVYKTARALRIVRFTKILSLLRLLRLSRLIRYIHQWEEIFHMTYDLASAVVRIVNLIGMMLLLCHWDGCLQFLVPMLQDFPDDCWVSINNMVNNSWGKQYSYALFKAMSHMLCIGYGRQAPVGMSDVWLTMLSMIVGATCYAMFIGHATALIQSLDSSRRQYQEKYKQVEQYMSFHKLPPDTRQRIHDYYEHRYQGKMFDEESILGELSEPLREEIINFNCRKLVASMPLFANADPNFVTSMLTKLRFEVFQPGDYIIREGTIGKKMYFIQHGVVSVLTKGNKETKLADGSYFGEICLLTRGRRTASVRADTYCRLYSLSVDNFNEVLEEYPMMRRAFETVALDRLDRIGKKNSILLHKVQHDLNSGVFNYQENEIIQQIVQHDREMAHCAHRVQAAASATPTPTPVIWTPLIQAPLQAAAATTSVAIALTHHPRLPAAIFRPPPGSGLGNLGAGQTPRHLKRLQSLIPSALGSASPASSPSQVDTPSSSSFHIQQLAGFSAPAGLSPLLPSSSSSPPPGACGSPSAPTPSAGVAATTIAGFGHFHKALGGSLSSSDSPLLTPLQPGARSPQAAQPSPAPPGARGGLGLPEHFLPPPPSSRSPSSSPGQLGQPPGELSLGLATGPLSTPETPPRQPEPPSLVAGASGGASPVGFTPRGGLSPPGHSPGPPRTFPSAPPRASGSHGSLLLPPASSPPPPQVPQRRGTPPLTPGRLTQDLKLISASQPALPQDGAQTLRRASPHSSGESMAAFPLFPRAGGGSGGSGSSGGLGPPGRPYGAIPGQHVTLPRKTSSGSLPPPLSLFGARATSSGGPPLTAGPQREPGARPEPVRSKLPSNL
Put plainly: Inhibition of HCN4 at 10 uM after 5 mins by patch clamp assay. In short, it runs like this: (§2)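 Cardiac ion channel panel run by a contract lab on an automated parallel patch-clamp system at room temperature. Each of 12 cardiac channels was tested with 10 µM compound for 5 min exposure, in two cells per channel (n ≥ 2). Values are reported as mean % inhibition.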

Series [3] deals with Potassium voltage-gated channel subfamily A member 5 (Homo sapiens) (UniProt P22460). In words: Inhibition of Kv1.5 at 10 uM after 5 mins by patch clamp assay. In short, it runs like this:
as §2

In the next series the target is T2, Kv4.3 (Homo sapiens, UniProt Q9UK17).
T2 sequence (Q9UK17 whole entry): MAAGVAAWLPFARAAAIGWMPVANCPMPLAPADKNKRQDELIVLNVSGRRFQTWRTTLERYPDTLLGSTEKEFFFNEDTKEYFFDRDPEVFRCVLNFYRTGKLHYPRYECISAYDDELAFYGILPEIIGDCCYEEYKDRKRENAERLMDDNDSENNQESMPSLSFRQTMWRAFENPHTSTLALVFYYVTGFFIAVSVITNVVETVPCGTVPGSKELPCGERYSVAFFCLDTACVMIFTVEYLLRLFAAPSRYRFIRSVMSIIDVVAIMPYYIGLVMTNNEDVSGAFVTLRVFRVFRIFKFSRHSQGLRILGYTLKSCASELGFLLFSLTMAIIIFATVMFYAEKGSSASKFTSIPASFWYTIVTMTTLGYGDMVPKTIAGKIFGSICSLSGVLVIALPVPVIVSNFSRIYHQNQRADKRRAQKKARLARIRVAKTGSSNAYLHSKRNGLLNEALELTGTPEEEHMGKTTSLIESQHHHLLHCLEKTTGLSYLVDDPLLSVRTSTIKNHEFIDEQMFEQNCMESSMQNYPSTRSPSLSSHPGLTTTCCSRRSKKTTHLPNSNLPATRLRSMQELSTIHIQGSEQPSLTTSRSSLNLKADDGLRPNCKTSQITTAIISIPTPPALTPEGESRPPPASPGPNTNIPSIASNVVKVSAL
In words: Inhibition of Kv4.3 at 10 uM after 5 mins by patch clamp assay. In short, it runs like this: as §2

Series [4] in a line: Inhibition of KvLQT/minK at 10 uM after 5 mins by patch clamp assay. In short, it runs like this:
as §1

Series [5] addresses Sulfonylurea receptor 2, Kir6.2 (Homo sapiens, UniProt O60706+Q14654). In words: Inhibition of human kir6.2/SUR2A ion channel coexpressed in human HEK293 cells after 5 mins by patch clamp assay. It is filed as cell-based. In short, it runs like this:
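Human KCNJ11 (Kir6.2) and SUR2A were co-expressed in HEK293 cells to give the ATP-sensitive current IKATP. The assay was run at room temperature by automated parallel patch clamp, with dose-response at 0.2, 0.6, 1.6 and 5 µM. Exposure was 5 min per concentration, with each concentration in two cells (n ≥ 2).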

Chain of Sulfonylurea receptor 2, Kir6.2 (Q14654 whole entry): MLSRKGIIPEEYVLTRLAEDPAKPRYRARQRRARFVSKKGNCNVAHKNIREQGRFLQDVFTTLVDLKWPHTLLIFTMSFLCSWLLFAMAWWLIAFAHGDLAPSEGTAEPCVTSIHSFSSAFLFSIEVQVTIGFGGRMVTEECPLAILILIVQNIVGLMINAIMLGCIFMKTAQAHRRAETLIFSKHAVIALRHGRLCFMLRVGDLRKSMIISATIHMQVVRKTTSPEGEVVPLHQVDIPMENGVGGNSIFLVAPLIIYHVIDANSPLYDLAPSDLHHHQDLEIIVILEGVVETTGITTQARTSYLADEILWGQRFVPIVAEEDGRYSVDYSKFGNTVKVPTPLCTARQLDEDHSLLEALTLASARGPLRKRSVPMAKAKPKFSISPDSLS
Chain of Sulfonylurea receptor 2, Kir6.2 (O60706 whole entry): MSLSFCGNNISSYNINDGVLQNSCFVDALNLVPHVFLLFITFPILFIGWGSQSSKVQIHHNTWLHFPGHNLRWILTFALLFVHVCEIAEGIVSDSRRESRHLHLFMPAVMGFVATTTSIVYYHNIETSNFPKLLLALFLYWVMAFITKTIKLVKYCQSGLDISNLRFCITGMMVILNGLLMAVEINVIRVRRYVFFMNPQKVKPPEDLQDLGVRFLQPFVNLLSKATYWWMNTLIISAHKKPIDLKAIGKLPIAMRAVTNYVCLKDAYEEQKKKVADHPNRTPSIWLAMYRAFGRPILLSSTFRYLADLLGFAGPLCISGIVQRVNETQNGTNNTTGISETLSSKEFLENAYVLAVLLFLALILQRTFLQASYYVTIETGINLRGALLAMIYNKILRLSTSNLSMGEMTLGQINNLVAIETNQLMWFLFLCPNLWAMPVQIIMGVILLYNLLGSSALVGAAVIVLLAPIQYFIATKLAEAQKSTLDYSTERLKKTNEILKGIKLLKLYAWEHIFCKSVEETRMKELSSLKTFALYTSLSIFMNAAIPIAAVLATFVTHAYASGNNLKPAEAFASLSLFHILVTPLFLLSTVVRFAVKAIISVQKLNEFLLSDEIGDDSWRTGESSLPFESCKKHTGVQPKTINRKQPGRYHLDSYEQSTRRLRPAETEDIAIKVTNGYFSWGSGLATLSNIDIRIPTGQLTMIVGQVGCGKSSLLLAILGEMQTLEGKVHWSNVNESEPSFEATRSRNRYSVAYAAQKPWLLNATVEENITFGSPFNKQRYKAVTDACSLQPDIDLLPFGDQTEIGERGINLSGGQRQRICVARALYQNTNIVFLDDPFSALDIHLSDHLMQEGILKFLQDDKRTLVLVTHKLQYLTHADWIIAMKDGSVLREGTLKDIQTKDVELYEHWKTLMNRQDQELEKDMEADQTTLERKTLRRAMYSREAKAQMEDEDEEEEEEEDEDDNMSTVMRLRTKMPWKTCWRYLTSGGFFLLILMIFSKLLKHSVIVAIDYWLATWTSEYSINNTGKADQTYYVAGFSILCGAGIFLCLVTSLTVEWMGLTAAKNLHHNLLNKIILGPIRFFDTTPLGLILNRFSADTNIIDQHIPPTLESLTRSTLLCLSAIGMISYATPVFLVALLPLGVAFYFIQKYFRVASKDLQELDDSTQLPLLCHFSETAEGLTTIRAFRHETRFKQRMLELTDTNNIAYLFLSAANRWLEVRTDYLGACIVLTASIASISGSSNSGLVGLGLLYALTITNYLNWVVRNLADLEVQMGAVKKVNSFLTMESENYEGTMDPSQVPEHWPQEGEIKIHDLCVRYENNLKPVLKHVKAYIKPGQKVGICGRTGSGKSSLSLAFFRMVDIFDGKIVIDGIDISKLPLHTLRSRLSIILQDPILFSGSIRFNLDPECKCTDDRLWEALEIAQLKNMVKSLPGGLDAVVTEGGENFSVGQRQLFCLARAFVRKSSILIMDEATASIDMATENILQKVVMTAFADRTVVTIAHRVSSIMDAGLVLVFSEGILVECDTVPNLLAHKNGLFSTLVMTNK
Chain of Potassium voltage-gated channel subfamily A member 5 (Homo sapiens) (P22460 whole entry): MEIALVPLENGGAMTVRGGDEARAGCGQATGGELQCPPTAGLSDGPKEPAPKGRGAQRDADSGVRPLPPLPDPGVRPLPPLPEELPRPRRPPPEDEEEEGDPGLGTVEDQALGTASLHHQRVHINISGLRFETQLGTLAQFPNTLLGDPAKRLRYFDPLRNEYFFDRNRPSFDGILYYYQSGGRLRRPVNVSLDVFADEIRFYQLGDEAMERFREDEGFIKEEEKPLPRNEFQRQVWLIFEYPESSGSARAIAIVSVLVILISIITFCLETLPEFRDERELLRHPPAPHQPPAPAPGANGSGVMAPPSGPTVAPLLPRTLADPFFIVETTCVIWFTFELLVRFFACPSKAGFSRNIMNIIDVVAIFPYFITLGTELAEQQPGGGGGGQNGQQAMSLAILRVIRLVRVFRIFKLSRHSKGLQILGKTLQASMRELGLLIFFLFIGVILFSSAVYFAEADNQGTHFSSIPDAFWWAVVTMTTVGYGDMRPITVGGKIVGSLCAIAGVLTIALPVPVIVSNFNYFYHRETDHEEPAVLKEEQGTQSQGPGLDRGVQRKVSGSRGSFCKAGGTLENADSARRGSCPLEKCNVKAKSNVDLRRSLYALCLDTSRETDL

In the case of `CCCNCC(O)COc1ccccc1C(=O)CCc1ccccc1` (racemic) [PROPAFENONE], the inhibition in series [1] is 60.2%; in series [2], 54.6%; in series [3] it was 65.4%; in series [4], 33%. The inhibition at 5 min, 10 µM on Kv4.3 came to 44.1%. For the same compound, the midpoint of inhibition in series [5], the IC50, lay at 2200 nM.
